Screening data (PubChem BioAssay)
Tn7 DDE FP: disrupts Tn7 cyclic peptide binding to fibrin D-Dimer-E complex. FP displacement of FITC-Tn7 peptide from fibrin DD(E); 0% = median of compound wells per plate. inhibition, % at 8.3 µM. 0.13% of 370,000 active. AID 720508;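 active = inhibition above the mean of compounds falling within the control limits plus 3 SD of them, cut at about 14% in these data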;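 also: 0% = plate median of compound wells and 100% = 10 µM Aha-Tn7 peptide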
Target sequence (P02675 whole entry, looked up): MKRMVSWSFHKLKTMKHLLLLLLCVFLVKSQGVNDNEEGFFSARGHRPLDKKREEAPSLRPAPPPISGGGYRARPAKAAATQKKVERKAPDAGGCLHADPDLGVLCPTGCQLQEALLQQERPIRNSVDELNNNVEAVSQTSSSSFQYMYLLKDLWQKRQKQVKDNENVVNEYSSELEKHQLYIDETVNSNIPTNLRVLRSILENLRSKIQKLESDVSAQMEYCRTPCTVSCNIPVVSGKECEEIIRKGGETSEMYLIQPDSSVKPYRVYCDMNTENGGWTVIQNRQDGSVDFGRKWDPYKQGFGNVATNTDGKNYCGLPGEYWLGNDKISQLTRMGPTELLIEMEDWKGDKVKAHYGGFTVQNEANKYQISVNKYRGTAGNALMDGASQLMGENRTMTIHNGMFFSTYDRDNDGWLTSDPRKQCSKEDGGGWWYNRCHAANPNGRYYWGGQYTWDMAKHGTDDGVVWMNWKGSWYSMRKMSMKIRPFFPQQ
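system = human fibrin DD(E) protein | quantity = DD(E) 2 µM final | medium = Tris/NaCl/CaCl2 buffer, pH 7.8 | also added = labelled Tn7 tracer, 0.1 µM | compound dosing = single point at 8.3 µM | timing = compound with protein 10 min, then 3 h after probe, room temperature | signal = FP measurement | benchmarks = Aha-Tn7 high control | repeats = one replicate per compound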
SKN-1 block: inhibitors of C. elegans SKN-1; C. elegans VP596 Pgst-4::GFP/RFP ratio, acrylamide-induced, 24 h; inhibition, % at 21.8 µM; 0.49% of 360,000 active;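 active = interference check ratio from 0.5 to 1.5 plus GFP to RFP signal ratio inhibition reaching or exceeding a fixed threshold, cut at about 30% in these data, passing the limit was not always enough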
MT1-MMP act inh: inhibitors of human MT1-MMP activation; GFP/RFP ratio change, % at 20 µM; 0.061% of 360,000 active; HT1080 RFP-PRO-GFP cells, GFP/RFP ratio fluorescence, overnight; percent of plate control window, DMSO zero;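 active = GFP/RFP ratio change of at least 30% with cell ATP level not reduced by more than half and red fluorescence within 50% of control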
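Material – HT1080 RFP-PRO-GFP cells · Control set – DMSO wells and RFP-L50D-GFP cells · Incubation – overnight cell settling, then overnight compound exposure, 37 °C, 5% CO2 · Compound dosing – single-point 20 µM compound, 1% DMSO · Read-out – GFP/RFP fluorescence ratio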
Tn6 DDE FP: inhibitors of Tn6 peptide binding to human fibrin DD(E); 0.21% of 370,000 active; inhibition, % at 8.3 µM; P02675; Fibrin DD(E) TRITC-Tn6 fluorescence polarization displacement;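 active = inhibition above a per-campaign cutoff: mean of compounds within control limits plus 3 SD, cut at about 15% in these data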;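 also: 0% = median of all compound wells on the plate and 100% = blocking peptide control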
Tn7 DDE conf: confirmation of inhibitors of Tn7 binding to human fibrin DD(E) | shares compounds with Tn7 DDE FP | FP displacement of TRITC-Tn7 peptide from DD(E); 0% set at plate's compound-well median | inhibition, % at 8.3 µM | 5% of 460 active | AID 720628;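 active = inhibition above the campaign cutoff, the mean of compounds within control limits plus 3 SD, cut at about 14% in these data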;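 also: 100% = median FP of high control wells holding Aha-Tn7 inhibitor peptide; displacers lower polarization since freed probe rises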
DDE Tn7 FP ctr: counter-screen hit for Tn7 peptide-fibrin DD(E) binding disruption. inhibition, % at 8.3 µM. AID 720633. shares compounds with Tn7 DDE FP. 3% of 460 active. TRITC-Tn7 probe displacement, fluorescence polarization;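 active = inhibition above the cutoff, the mean of compounds lying between the control bounds plus 3 SD of those compounds, cut at about 17% in these data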;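 also: 0% = median of compound sample wells and 100% = excess unlabeled Aha-Tn7 peptide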
An asterisk follows results filed as active. An excerpt weighted towards active compounds, which were near 0.84% of everything screened.

`COc1ccc([C@H]2N[C@]3(CCCN(Cc4ccc(C(F)(F)F)cc4)C3=O)[C@H]3C(=O)N(Cc4ccccc4)C(=O)[C@@H]23)cc1` gave Tn7 DDE FP 16.6*, SKN-1 block -1.8, MT1-MMP act inh 3.5, Tn6 DDE FP 0.2, Tn7 DDE conf 7.8 and DDE Tn7 FP ctr 6.6.
For CC(=O)OCC(=O)N1CCN(C(=O)C(=O)c2cccc(C(F)(F)F)c2)CC1 the results were Tn7 DDE FP 4.6 and Tn6 DDE FP 3.9.
For COc1ccc(NC(=O)NC(C)(C(F)(F)F)C(F)(F)F)cc1 the results were Tn7 DDE FP -3.0, SKN-1 block -3.1, MT1-MMP act inh -1.5 and Tn6 DDE FP 1.8.
For Cc1ccc(-n2cc(CN(C)Cc3ncc[nH]3)c(-c3cccc(C)c3)n2)cc1 the results were Tn7 DDE FP -6.9, SKN-1 block 11.7, MT1-MMP act inh 3.7 and Tn6 DDE FP 7.1.
`CCCCn1c(N)c(N(CCOC)C(=O)C2CCN(S(=O)(=O)c3ccc(F)cc3)CC2)c(=O)[nH]c1=O` gave Tn7 DDE FP 17.0*, SKN-1 block -18.4, MT1-MMP act inh 0.6, Tn6 DDE FP -2.3, Tn7 DDE conf 0.4 and DDE Tn7 FP ctr -3.6.
N#CC1=C2C=Cc3ccccc3N2CCCC1=O was read as Tn7 DDE FP 15.7*, SKN-1 block 11.5, MT1-MMP act inh -4.8, Tn6 DDE FP 4.6, Tn7 DDE conf 2.3 and DDE Tn7 FP ctr 0.2.
`O=C(CSc1nnc(Cc2ccccc2)o1)NCCN1C(=O)CSC1=O` gave Tn7 DDE FP 16.2*, SKN-1 block -17.8, MT1-MMP act inh -1.8, Tn6 DDE FP 1.2, Tn7 DDE conf 9.4 and DDE Tn7 FP ctr 3.6.
COc1ccc(Cc2c(-c3ccc(F)cc3)nc3c4ccccc4ccn23)c(C)c1 was read as Tn7 DDE FP -2.3, SKN-1 block -2.5, MT1-MMP act inh -2.0 and Tn6 DDE FP -3.7.
Screening CCOC(=O)c1c(-c2ccccc2)csc1NC(=O)CCN1C(=O)c2ccccc2C1=O returned Tn7 DDE FP -2.5, SKN-1 block 6.1, MT1-MMP act inh -1.9 and Tn6 DDE FP 5.6.
For COCCN1CCN(C(=O)C2CCC(=O)N(CCc3cccc(F)c3)C2)CC1 (stereo not given) the results were Tn7 DDE FP 0.6, SKN-1 block 18.5, MT1-MMP act inh 1.2 and Tn6 DDE FP 6.0.
For Cn1cccc1C(=O)N1CCN(S(=O)(=O)c2ccc(Cl)s2)CC1 the results were Tn7 DDE FP 2.9 and Tn6 DDE FP 0.7.
`CC(C)C(=O)Nc1nnc(COc2ccc(Cl)cc2)s1` gave Tn7 DDE FP 14.5*, SKN-1 block -4.5, MT1-MMP act inh 4.1, Tn6 DDE FP 0.0, Tn7 DDE conf -2.6 and DDE Tn7 FP ctr -4.7.
CCOCCCNC(=S)N1CCC(C(=O)c2ccc(C)cc2)CC1 was read as Tn7 DDE FP 14.1*, SKN-1 block -8.5, Tn6 DDE FP 2.1, Tn7 DDE conf 1.3 and DDE Tn7 FP ctr -3.5.
Screening Cc1cc2nc3c(=O)[nH]c(=O)[nH]c3nc2c([N+](=O)[O-])c1N returned Tn7 DDE FP 31.2*, SKN-1 block 27.1, MT1-MMP act inh -81.3, Tn6 DDE FP -5.7, Tn7 DDE conf 11.3 and DDE Tn7 FP ctr 7.1.
`CCOc1ccc(/C=N/n2c(SC)nnc(C(C)(C)C)c2=O)cc1` gave Tn7 DDE FP 14.7*, SKN-1 block 7.8, MT1-MMP act inh 0.8, Tn6 DDE FP 0.1, Tn7 DDE conf 0.2 and DDE Tn7 FP ctr 0.7.
For C[C@H]1[C@@H](OC(=O)Nc2cccc(C(F)(F)F)c2)CC[C@@]23CCCN2C(=O)CCC[C@@H]13 the results were Tn7 DDE FP -9.0 and Tn6 DDE FP -0.1.
For O=C(Cn1c(Cc2ccccc2)nc2ccccc21)NCc1ccc2c(c1)OCO2 the results were Tn7 DDE FP 14.5*, SKN-1 block 4.6, MT1-MMP act inh -0.1, Tn6 DDE FP -1.1, Tn7 DDE conf 0.1 and DDE Tn7 FP ctr -2.4.
